Key:
[1] = (§1) AUC (0 to infinity) in Sprague-Dawley rat at 5 mg/kg, po; assay type: ADME, organism-based, Plasma; set-up: time infinity, dose 5 mg/kg, route oral; settings: Sprague-Dawley, plasma
Summary of the method: (§2)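 Male Sprague-Dawley rats (3–4) were gavaged at 5 mg/kg in 0.5% methyl cellulose, either singly or in a cassette. Serial arterial-cannula blood was drawn up to 6 or 24 h. Parent compound was measured in plasma by LC/MS/MS after protein precipitation. Parameters came from non-compartmental analysis.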

[2] = Metabolic stability in rat liver microsomes assessed as compound remaining at 1 uM after 30 mins; assay type: ADME, Microsome; settings: read-out: Stability
Summary of the method: (§3)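 Rat or human liver microsomes (300 nM cytochrome P450) were incubated in phosphate buffer pH 7.4 with test compound and 1 mM NADPH for 30 min at 37 °C. Reactions were stopped with acetonitrile and centrifuged. Samples were analyzed by LC/MS as percent parent remaining at 30 min.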

[3] = target: T1, C-C chemokine receptor type 1 (Homo sapiens, UniProt P32246); assay: Displacement of [125I]-MIP1-alpha from human recombinant CCR1 expressed in HEK293 cells after 4 hrs by SPA; assay type: cell-based
T1 sequence (P32246 whole entry): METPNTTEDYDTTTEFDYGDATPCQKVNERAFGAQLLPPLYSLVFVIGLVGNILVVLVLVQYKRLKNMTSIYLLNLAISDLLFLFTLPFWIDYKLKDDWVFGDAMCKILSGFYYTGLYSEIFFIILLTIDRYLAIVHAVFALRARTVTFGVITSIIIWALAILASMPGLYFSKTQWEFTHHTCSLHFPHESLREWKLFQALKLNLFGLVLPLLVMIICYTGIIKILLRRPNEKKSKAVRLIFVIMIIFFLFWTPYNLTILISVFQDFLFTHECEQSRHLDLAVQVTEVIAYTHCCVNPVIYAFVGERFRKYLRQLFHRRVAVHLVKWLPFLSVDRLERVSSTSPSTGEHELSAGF
Summary of the method: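 This was a SPA binding assay on membranes from HEK293 cells stably expressing human CCR1 from an episomal vector. Buffer was 130 mM NaCl, 5 mM KCl, 1 mM MnCl2, 50 mM Tris-HCl pH 7.4, 0.1% BSA, with SPA beads at 10 mg/ml. Compound dilutions were added, then [125I]-MIP1a at 0.1 nM final. Plates were spun 2 min, incubated 4 h, then scintillation-counted.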

[4] = Metabolic stability in human liver microsomes assessed as compound remaining at 1 uM after 30 mins; assay type: ADME, Microsome; settings: read-out: Stability; summary of the method: as §3
Cytochrome P450 3A4 = Cytochrome P450 3A4 (Homo sapiens, UniProt P08684); assay: Inhibition of human recombinant CYP3A4 at < 10 uM; assay type: ADME; settings: recombinant enzyme
Summary of the method: (§4)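 Each human recombinant CYP isoenzyme (1A2, 2C9, 2C19, 2D6, 3A4) was run with its own fluorogenic substrate, with test compound up to […]. Fluorescence was read after a defined reaction time. Percent inhibition was fitted against log concentration to give IC50.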

Rattus norvegicus = assay: as §1; assay type: ADME, organism-based, Plasma; set-up: time infinity, dose 5 mg/kg, route oral; settings: in vivo; summary of the method: as §2
[5] = Cmax in Sprague-Dawley rat plasma at 5 mg/kg, po; assay type: ADME, organism-based; set-up: dose 5 mg/kg, route oral; summary of the method: as §2
Cytochrome P450 2C19 = Cytochrome P450 2C19 (Homo sapiens, UniProt P33261); assay: Inhibition of human recombinant CYP2C19 at < 10 uM; assay type: ADME; settings: recombinant enzyme; summary of the method: as §4
Cytochrome P450 2D6 = Cytochrome P450 2D6 (Homo sapiens, UniProt P10635); assay: Inhibition of human recombinant CYP2D6 at < 10 uM; assay type: ADME; settings: recombinant enzyme; summary of the method: as §4
[6] = Half life in Sprague-Dawley rat plasma at 5 mg/kg, po; assay type: ADME, organism-based; set-up: dose 5 mg/kg, route oral; summary of the method: as §2
[7] = Oral bioavailability in Sprague-Dawley rat plasma at 5 mg/kg; assay type: ADME, organism-based
Summary of the method: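 Male Sprague-Dawley rats (3–4) received an oral gavage of 5 mg/kg in 0.5% methyl cellulose and, separately, 1 mg/kg intravenously via an indwelling catheter. Serial arterial blood was collected. Plasma parent compound was measured by LC/MS/MS after protein precipitation. Bioavailability came from non-compartmental analysis.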

[8] = Tmax in Sprague-Dawley rat plasma at 5 mg/kg, po; assay type: ADME, organism-based; set-up: dose 5 mg/kg, route oral; summary of the method: as §2
Cytochrome P450 2C9 = Cytochrome P450 2C9 (Homo sapiens, UniProt P11712); assay: Inhibition of human recombinant CYP2C9 at < 10 uM; assay type: ADME; settings: recombinant enzyme; summary of the method: as §4
Cytochrome P450 1A2 = target: T2, Cytochrome P450 1A2 (Homo sapiens, UniProt P05177); assay: Inhibition of human recombinant CYP1A2 at < 10 uM; assay type: ADME; settings: recombinant enzyme; summary of the method: as §4
T2 sequence (P05177 whole entry): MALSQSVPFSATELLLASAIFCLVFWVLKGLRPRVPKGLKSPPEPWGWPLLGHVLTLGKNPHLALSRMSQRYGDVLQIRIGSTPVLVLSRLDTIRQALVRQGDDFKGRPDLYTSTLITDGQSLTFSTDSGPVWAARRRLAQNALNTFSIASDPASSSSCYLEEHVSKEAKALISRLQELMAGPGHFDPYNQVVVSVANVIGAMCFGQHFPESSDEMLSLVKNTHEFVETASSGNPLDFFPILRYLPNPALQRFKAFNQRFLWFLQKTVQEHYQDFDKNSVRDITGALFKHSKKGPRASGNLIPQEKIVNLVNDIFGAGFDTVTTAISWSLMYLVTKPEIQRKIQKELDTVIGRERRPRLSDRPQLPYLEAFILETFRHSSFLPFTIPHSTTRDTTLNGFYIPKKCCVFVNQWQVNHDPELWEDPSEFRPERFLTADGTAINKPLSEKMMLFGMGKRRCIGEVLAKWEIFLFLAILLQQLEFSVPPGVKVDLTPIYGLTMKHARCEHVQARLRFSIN

[9] = Antagonist activity at CCR1 in human THP1 cells assessed as inhibition of CCL3-induced chemotaxis after 3 hrs; settings: thp-1

Chain of Cytochrome P450 2D6 (P10635 whole entry): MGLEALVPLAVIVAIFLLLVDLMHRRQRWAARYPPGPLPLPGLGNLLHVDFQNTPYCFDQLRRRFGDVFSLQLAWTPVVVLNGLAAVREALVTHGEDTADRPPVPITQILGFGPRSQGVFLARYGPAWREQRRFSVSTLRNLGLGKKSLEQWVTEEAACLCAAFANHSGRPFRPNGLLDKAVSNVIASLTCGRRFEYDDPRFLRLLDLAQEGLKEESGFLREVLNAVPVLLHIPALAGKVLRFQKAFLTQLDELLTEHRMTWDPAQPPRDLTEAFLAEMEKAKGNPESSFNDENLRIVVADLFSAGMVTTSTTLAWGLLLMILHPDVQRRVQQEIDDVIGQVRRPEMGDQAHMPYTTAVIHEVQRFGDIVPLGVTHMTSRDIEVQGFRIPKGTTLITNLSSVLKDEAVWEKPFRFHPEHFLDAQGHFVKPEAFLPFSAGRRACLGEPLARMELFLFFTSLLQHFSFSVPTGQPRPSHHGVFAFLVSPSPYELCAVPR
Chain of Cytochrome P450 2C9 (P11712 whole entry): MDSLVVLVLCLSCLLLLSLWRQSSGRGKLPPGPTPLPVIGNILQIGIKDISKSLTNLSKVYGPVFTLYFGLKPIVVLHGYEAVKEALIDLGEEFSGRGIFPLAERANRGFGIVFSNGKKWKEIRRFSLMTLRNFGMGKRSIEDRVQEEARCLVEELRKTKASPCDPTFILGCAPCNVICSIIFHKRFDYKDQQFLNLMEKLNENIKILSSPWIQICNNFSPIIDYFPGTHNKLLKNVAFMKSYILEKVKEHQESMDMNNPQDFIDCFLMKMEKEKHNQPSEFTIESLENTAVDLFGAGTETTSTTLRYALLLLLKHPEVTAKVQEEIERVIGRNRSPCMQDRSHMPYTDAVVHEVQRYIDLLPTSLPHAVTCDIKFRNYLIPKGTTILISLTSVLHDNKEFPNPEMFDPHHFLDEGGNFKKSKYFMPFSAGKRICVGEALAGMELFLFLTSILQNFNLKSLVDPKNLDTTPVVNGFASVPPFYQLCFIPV
Chain of Cytochrome P450 3A4 (P08684 whole entry): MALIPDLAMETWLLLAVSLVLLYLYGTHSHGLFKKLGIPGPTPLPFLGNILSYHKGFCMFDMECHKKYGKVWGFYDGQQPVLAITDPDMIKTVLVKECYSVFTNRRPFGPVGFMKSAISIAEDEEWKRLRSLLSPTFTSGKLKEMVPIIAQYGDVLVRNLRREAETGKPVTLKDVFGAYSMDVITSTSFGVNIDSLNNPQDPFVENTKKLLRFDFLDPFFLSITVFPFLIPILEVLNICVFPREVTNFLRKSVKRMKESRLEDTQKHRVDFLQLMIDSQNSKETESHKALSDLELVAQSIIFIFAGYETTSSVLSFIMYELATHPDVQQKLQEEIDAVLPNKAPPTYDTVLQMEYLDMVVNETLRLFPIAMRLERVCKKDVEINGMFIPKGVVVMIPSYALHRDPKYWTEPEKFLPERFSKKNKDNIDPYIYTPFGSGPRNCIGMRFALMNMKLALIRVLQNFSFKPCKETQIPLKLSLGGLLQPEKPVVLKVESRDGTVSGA
Chain of Cytochrome P450 2C19 (P33261 whole entry): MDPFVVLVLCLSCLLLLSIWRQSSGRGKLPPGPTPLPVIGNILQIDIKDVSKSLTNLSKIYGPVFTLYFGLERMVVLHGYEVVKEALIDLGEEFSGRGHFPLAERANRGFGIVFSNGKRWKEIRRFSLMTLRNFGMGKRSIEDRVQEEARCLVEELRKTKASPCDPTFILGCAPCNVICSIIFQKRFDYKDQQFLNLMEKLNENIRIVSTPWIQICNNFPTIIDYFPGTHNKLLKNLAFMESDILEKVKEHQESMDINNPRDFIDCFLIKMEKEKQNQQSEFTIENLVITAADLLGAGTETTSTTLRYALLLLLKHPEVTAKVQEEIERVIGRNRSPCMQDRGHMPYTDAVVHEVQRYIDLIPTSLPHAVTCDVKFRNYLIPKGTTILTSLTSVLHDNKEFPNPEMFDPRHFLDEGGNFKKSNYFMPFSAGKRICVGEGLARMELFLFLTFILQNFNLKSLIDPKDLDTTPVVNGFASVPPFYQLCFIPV

| AUC(0-inf) [1] [ng·h/mL] | remaining at 0.5 h, 1 µM [2] [%] | IC50 [3] [nM] | remaining at 0.5 h, 1 µM [4] [%] | Compound | other results |
| --- | --- | --- | --- | --- | --- |
| 100 | 55 | 65 | 39 | O=C(Nc1ccc(C(F)(F)F)cc1)N1CCCC1c1nccn1Cc1ccc(Cl)cc1 (stereo not given) | – |
| – | 25 | 20 | 59 | O=C(Nc1ccc(C(F)(F)F)cc1)N1CCC[C@@H]1c1nnnn1Cc1ccc(Cl)cc1 | – |
| 4460 | 81 | 32 | 61 | O=C(Nc1ccc(C(F)(F)F)cc1)N1CCC[C@@H]1c1ncnn1Cc1ccc(Cl)cc1 | – |
| – | – | 810 | – | Cc1nc([C@H]2CCCN2C(=O)Nc2ccc(C(F)(F)F)cc2)n(Cc2ccc(Cl)cc2)n1 | – |
| 657 | 41 | 17 | 52 | O=C(Nc1ccc(C(F)(F)F)cc1)N1CCC[C@@H]1c1nncn1Cc1ccc(Cl)cc1 | – |
| – | 87 | 69 | 100 | Cc1nnc([C@H]2CCCN2C(=O)Nc2ccc(C(F)(F)F)cc2)n1Cc1ccc(Cl)cc1 | inhibition (INH) (Cytochrome P450 3A4): Not Active; AUC (Rattus norvegicus): 7649 ng·h/mL; Cmax [5]: 1120 ng/mL; inhibition (INH) (Cytochrome P450 2C19): Not Active; inhibition (INH) (Cytochrome P450 2D6): Not Active; half-life [6]: 228 min; bioavailability [7]: 26%; Tmax [8]: 1.1 h; inhibition (INH) (Cytochrome P450 2C9): Not Active; inhibition (INH) (Cytochrome P450 1A2): Not Active |
| – | – | – | – | CN(Cc1ccc(Cl)cc1)C(=O)[C@H]1CCCN1C(=O)Nc1ccc(C(F)(F)F)cc1 | IC50 [9]: 22 nM |

From ChEMBL document CHEMBL1221349, “Novel pyrrolidine heterocycles as CCR1 antagonists” (Bioorg Med Chem Lett, 2010)
